Rows were chosen to be rich in hits. Some 1.5% of all compounds tested hit in one or more screens of this group.
CCR6 antag – antagonists of human CCR6 receptor; P51684; CHO-K1 CCR6 PathHunter beta-arrestin, luminescence, CCL20-stimulated; inhibition, % at 20 µM; 0.49% of 340,000 active; AID 493098;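 active = compounds whose inhibition of the agonist-driven luminescence signal at 20 µM reaches about 50%, limit read from the data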;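 also: cells stimulated with CCL20 at 14 nM final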
APJ agonist – agonists of human APJ apelin receptor; CHO-K1 APJ PathHunter beta-arrestin, luminescence; 0% DMSO wells, 100% apelin; 0.11% of 330,000 active; P35414; activation, % at 20 µM;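 active = activation more than six SD over the plate average, tested at 20 µM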
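Assay system: CHO-K1 APJ beta-arrestin complementation cell line / Compound: single test compound dose, 20 µM final, 1% DMSO / Times: overnight seeding, 90 min compound at 25 °C, 1 h detection / Technique: beta-gal luminescence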
CXCR6 block – CXCR6 (human) receptor inhibition. CHO-K1 PathHunter CXCR6 beta-arrestin, luminescence. 0.36% of 360,000 active. inhibition, % at 20 µM. O00574; in the data active = inhibition above about 34%, passing the limit was not always enough;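 also: antagonist mode with CXCL16 agonist at 10 nM final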
Target sequence (O00574 whole entry, looked up): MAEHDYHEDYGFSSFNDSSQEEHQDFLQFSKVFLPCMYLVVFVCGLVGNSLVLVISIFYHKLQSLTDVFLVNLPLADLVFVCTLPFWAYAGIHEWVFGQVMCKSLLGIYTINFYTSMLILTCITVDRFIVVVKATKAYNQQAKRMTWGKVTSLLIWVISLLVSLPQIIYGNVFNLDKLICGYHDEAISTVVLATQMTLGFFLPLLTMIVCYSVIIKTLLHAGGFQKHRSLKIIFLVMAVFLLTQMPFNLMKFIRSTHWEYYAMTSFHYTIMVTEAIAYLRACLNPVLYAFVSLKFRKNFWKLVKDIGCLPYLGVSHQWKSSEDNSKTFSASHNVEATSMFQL
EBI2 block – antagonists of human EBI2 receptor; 0.81% of 360,000 active; inhibition, % at 5 µM; AID 651636; P32249; EBI2 beta-arrestin recruitment, luminescence, 7a,25-OHC stimulated; in the data active = inhibition above about 38%;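 also: enzyme fragment complementation signal reports receptor beta-arrestin coupling in cells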
APJ antagonist – APJ receptor antagonism; inhibition, % at 20 µM; P35414; CHO-K1 APJ beta-arrestin complementation, luminescence; 0.32% of 330,000 active;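 active = inhibition above about 40% at 20 µM, limit read from the data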;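 also: cells challenged with 10 nM apelin-13 agonist together with compound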
CXCR6 antag conf – confirmation of human CXCR6 receptor antagonists; shares compounds with CXCR6 block; CHO-K1 CXCR6 PathHunter beta-arrestin, luminescence; inhibition, % at 20 µM; 65% of 700 active;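 active = mean inhibition over four retests above 40%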;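 also: receptor stimulated with 10 nM CXCL16 agonist; beta-galactosidase fragment complementation upon beta-arrestin recruitment to receptor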
A number is an active result; 0 = inactive; - = not tested or not shown.

SMILES	CCR6 antag	APJ agonist	CXCR6 block	EBI2 block	APJ antagonist	CXCR6 antag conf
O=C(CSc1nccn1-c1ncc(C(F)(F)F)cc1Cl)c1ccc(Br)cc1	73.9	0	80.3	0	0	0
COc1cccc(-c2nnc(NC(=O)c3ccc(Cl)s3)o2)c1	-	0	54.9	0	0	45.7
C=C(C)COc1ccc2c(C)c(CC(=O)N3C[C@H]4C[C@@H](C3)c3cccc(=O)n3C4)c(=O)oc2c1C	0	0	0	0	0	-
OCC[C@H]1C[C@@H](O)[C@H](O)[C@]2(Cc3ccccc3CO2)O1	0	0	0	0	0	-
CN1CCN(C2=C(Cl)C(=O)c3ccccc3C2=O)CC1	0	-	0	0	-	-
CCN(c1ccccc1)S(=O)(=O)c1cc(C(=O)Nc2cccc(Cl)c2)ccc1F	0	0	0	0	0	-
Cc1ccn2c(NC3CCCCC3)c(-c3cccc(-c4cccc(Cl)c4)c3)nc2c1	0	0	0	0	0	-
COc1cc(-c2nc(-c3ccc(NC(=O)c4ccc(Br)o4)cc3)no2)cc(OC)c1OC	0	0	0	0	0	-
CS(=O)(=O)c1ccc2nc(NC(=O)CN3CCN(Cc4ccccc4)CC3)sc2c1	0	0	40	0	0	0
O=C(C#Cc1ccccc1)c1ccccc1	-	-	71	0	-	72
C[C@H](CO)N1C[C@H](C)[C@H](CN(C)C(=O)Nc2ccc(F)cc2)OCc2ccccc2-c2c(n(C)c3ccccc23)C1=O	-	-	41	0	-	0
N#Cc1ccc(OCC(=O)n2cc(C(=O)c3cc(Cl)cc(Cl)c3O)cn2)cc1	0	0	-	-	0	-
CCCCN1C(=O)C(O)(c2ccccc2)c2cc(Br)ccc21 (stereo unspecified)	0	0	0	0	0	-
Cc1ccc(S(=O)(=O)N2CCC(N3CCN(C)CC3)CC2)cc1Cl	0	0	0	0	0	-
O=C(Nc1cccc(N2C(=O)C=CC2=O)c1)c1cccs1	-	0	77.0	0	0	0
Cc1ccc(NC(=S)NNC(=S)NNc2ccccc2)cc1C	-	-	40	0	-	0
FC(F)(F)c1cnc(NNC(=S)Nc2ccccc2)c(Cl)c1	-	-	73.1	0	-	73.6
COC(=O)c1cc(CSc2nc3ccc(C)cc3[nH]2)oc1C	0	0	43.3	0	0	41.2
Cc1ccc(C(=O)COC(=O)c2cc(Cl)ccc2O)cc1[N+](=O)[O-]	0	0	0	0	0	-
Cc1ccc2nc(/C(C#N)=C\c3ccc(N4CCOCC4)o3)[nH]c2c1	0	0	0	0	0	-
Cc1ccccc1CS(=O)(=O)c1nnc([C@H](Cc2ccccc2)NC(=O)OC(C)(C)C)o1	88.6	0	64.5	0	0	58.2
Cc1ccc2c(COC(=O)CNC(=O)c3ccco3)cc(=O)oc2c1C	0	0	0	0	0	-
Fc1ccc(Sc2nc(-c3ccccc3)nnc2C(F)(F)F)cc1	50	0	45	0	0	63
C=CC[C@@H](CC(=O)N(CCO)Cc1ccccc1)C(=O)N[C@@H](COC(=O)[C@@H](CC=C)Cc1ccc(F)cc1)Cc1ccccc1	0	0	42	0	0	0
CC(C)CC1C(=O)N(Cc2cn(CC3CCCCC3)nn2)CCS(=O)(=O)N1Cc1ccc(-c2ccc(Cl)c(Cl)c2)cc1 (stereo unspecified)	-	-	103.7	0	-	0
SMILES	CCR6 antag	APJ agonist	CXCR6 block	EBI2 block	APJ antagonist	CXCR6 antag conf
O=S(=O)(c1ccc2nc(-c3ccccc3)[nH]c2c1)N1CCN(c2cccc(Cl)c2)CC1	0	0	0	0	0	-
CC(=O)Nc1ccc(Nc2nc(C(F)(F)F)nc3c2nnn3Cc2ccccc2Cl)cc1	0	0	0	0	0	-
O=C(N/N=C/c1ccc([N+](=O)[O-])o1)c1sc2ccccc2c1Cl	0	0	41	0	0	43
CCC(=O)c1ccc(OCC(=O)OCC(=O)NCC2CCCO2)cc1 (stereo unspecified)	0	0	0	0	0	-
CCCS(=O)(=O)NC(=O)C1(C)CCN(C(=O)c2ccc(F)c(Cl)c2)C1 (stereo unspecified)	-	-	0	0	-	-
Cc1cc(C(=O)O/N=C(\N)c2ccncc2)ccc1[N+](=O)[O-]	0	0	0	0	0	-
O=C(CNc1ccccc1)c1ccc([N+](=O)[O-])cc1	0	0	0	0	0	-
COc1ccc(Cl)cc1C(=O)OCC(=O)c1ccc[nH]1	0	0	0	0	0	-
CCOC(=O)C1NN=C(C(=O)c2ccccc2)C1c1ccccc1 (stereo unspecified)	0	0	0	0	0	-
COc1cc(N2C(=O)C=CC2=O)ccc1N1C(=O)C=CC1=O	106.6	-	105.5	0	-	46.7
Cc1cc(Cl)n2c(nc3cc(F)c(F)cc32)c1C#N	0	-	44	0	-	53

High-throughput results (PubChem BioAssay)
